Here are results for 10 compounds from ChEMBL document CHEMBL1155470, “Colloid formation by drugs in simulated intestinal fluid” (J Med Chem, 2010).

One may read the IC50 as the concentration at which inhibition is half-maximal.

Data set [1] deals with T1, Cruzipain (Trypanosoma cruzi, UniProt P25779). Nature of the data set: Inhibition of Trypanosoma cruzi cruzaine preincubated for 5 mins before substrate addition by fluorescence assay in presence of 0.01% Triton X-100.
A short description of data set [2]: Colloidal aggregation in fed state simulated intestinal fluid assessed as colloid radius at 250 uM by dynamic light scattering assay in presence of 1% DMSO. The format is physicochemical. Conditions: simulated gi fluid. The method, boiled down: (§1)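 Concentrated DMSO stocks diluted into filtered FeSSIF: blank FeSSIF plus 15 mM sodium taurocholate and 3.75 mM lecithin, dissolved at 37 °C. Final DMSO 1% unless otherwise noted. Particle size by dynamic light scattering at 826.6 nm, detector at 90°, 100% laser power. Values are averages of three or more independent measurements at room temperature.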

Data set [3] in a line: Colloidal aggregation in fed state simulated intestinal fluid by dynamic light scattering assay in presence of 0.5% DMSO. The following applies: simulated gi fluid. The class given is physicochemical. In a few lines:
as §1

In data set [4] the target is T1, Cruzipain. The experiment in a line: Inhibition of Trypanosoma cruzi cruzaine preincubated for 5 mins before substrate addition by fluorescence assay in absence of Triton X-100.
A short description of data set [5]: Colloidal aggregation in fed state simulated intestinal fluid assessed as colloid radius at 100 uM by dynamic light scattering assay in presence of 1% DMSO. Conditions: simulated gi fluid. The format is physicochemical. In a few lines:
as §1

The nature of data set [6]: Colloidal aggregation in fed state simulated intestinal fluid at 700 uM by transmission electron microscopy in presence of 3% DMSO. The following applies: simulated gi fluid. The class given is physicochemical. In a few lines: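 Drug DMSO stocks diluted into FeSSIF. Samples adsorbed ~30 s onto glow-discharged formvar/carbon-coated copper grids and negatively stained with 2% ammonium molybdate. Viewed by transmission electron microscopy at 80 kV, standard magnification 25 000, calibrated with catalase crystals and ferritin.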

Data set [7] is described as follows: Colloidal aggregation in fed state simulated intestinal fluid by dynamic light scattering-based beads autocorrelation assay in presence of 1% DMSO. The format is physicochemical. Conditions: simulated gi fluid. In a few lines: (§2)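 FeSSIF samples examined by DLS (826.6 nm laser, 90° detector, room temperature), comparing autocorrelation curves with blank FeSSIF. The micelle background was checked with 200 nm calibration beads diluted in FeSSIF. Drug samples were made by diluting DMSO stocks into filtered FeSSIF (15 mM taurocholate, 3.75 mM lecithin).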

Data set [8] in a line: Aggregation-based binding affinity to beta-lactamase AmpC at 700 uM in fed state simulated intestinal fluid after 30 mins by silver staining in presence of 3% DMSO. In a few lines: (§3)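 Cosedimentation in FeSSIF, with and without 2 μg AmpC β-lactamase added per sample. Samples centrifuged at 16000g for 30 min at room temperature. Supernatant removed completely; pellets resuspended in DMSO plus 50 mM KPi pH 7.0 and run on SDS-PAGE. Protein detected by silver staining. Drug-only pellets included as background controls.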

Data set [9] can be described thus: Binding affinity to beta-lactamase AmpC at 700 uM after 30 mins by SDS-PAGE. The method, boiled down: as §3
Data set [10] can be described thus: Colloidal aggregation in fed state simulated intestinal fluid by dynamic light scattering assay in presence of 3% DMSO. The class given is physicochemical. Conditions: simulated gi fluid. In a few lines:
as §1

A short description of data set [11]: Colloidal aggregation in fed state simulated intestinal fluid assessed as colloid radius at 600 uM by dynamic light scattering assay in presence of 3% DMSO. The class given is physicochemical. Conditions: simulated gi fluid. The method, boiled down: as §1
Data set [12] is described as follows: Colloidal aggregation in phosphate buffer at 200 uM by transmission electron microscopy in presence of 0.2% DMSO. The format is physicochemical. The method, boiled down:
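Drug DMSO stocks diluted into 50 mM phosphate buffer. Samples adsorbed ~30 s onto glow-discharged formvar/carbon-coated copper grids and negatively stained with 2% ammonium molybdate. Imaged by transmission electron microscopy at 80 kV, standard magnification 25 000.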

Data set [13] can be described thus: Colloidal aggregation in fed state simulated intestinal fluid at 450 uM by dynamic light scattering-based beads autocorrelation assay in presence of 1.8% DMSO. The format is physicochemical. Conditions: simulated gi fluid. In a few lines: as §2
Data set [14] can be described thus: Colloidal aggregation in fed state simulated intestinal fluid by dynamic light scattering assay in presence of 1.8% DMSO. The format is physicochemical. Conditions: simulated gi fluid. The method, boiled down:
as §1

Data set [15] can be described thus: Colloidal aggregation in fed state simulated intestinal fluid assessed as colloid radius at 10 uM by dynamic light scattering assay in presence of 1% DMSO. The following applies: simulated gi fluid.
Data set [16] in a line: Colloidal aggregation in fed state simulated intestinal fluid assessed as colloid radius at 450 uM by dynamic light scattering assay in presence of 1% DMSO. The class given is physicochemical. The following applies: simulated gi fluid. The method, boiled down: as §1
A short description of data set [17]: Colloidal aggregation in fed state simulated intestinal fluid assessed as colloid radius at 5 uM by dynamic light scattering assay in presence of 1% DMSO. The class given is physicochemical. Conditions: simulated gi fluid. The method, boiled down: as §1
The nature of data set [18]: Colloidal aggregation in fed state simulated intestinal fluid assessed as colloid radius at 200 uM by dynamic light scattering assay in presence of 1% DMSO. The format is physicochemical. The following applies: simulated gi fluid. In a few lines: as §1
Data set [19] is described as follows: Colloidal aggregation in fed state simulated intestinal fluid assessed as colloid radius at 50 uM by dynamic light scattering assay in presence of 1% DMSO. Conditions: simulated gi fluid. The format is physicochemical. The method, boiled down: as §1

Active and inactive are the calls of the source. The calls are words filed in the database; no cut-off is given here. Where only a bound is given, the exact number is not on record here.

T1 sequence (P25779 whole entry): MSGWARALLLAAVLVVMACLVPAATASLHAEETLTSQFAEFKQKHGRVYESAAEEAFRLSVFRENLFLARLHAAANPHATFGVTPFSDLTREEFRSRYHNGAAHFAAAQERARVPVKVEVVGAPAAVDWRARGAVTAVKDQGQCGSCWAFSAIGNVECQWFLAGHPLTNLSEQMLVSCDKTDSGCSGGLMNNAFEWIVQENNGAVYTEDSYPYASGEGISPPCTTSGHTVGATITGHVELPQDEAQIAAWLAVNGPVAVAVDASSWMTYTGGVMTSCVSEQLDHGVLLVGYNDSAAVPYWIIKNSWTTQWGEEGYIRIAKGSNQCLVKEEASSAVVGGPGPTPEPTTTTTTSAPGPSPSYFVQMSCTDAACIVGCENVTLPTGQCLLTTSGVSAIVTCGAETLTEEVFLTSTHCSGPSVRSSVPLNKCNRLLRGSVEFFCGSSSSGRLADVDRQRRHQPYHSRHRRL

As to `COc1cc2ncnc(Nc3ccc(F)c(Cl)c3)c2cc1OCCCN1CCOCC1` [GEFITINIB], the IC50 is 148 µM on Cruzipain [1] and 88 µM at Cruzipain [4]. Moreover, the Activity in [2] was 160.1 nm; in data set [3], 250 µM.
In the case of `Cc1ccc(NC(=O)c2ccc(CN3CCN(C)CC3)cc2)cc1Nc1nccc(-c2cccnc2)n1` [IMATINIB], the IC50 is 297 µM at Cruzipain [1] and 207 µM on Cruzipain [4]. Also, the Activity in data set [5] was 118.4 nm.
For `COC(=O)[C@H](c1ccccc1Cl)N1CCc2sccc2C1` [CLOPIDOGREL BISULFATE], the IC50 on Cruzipain [1] was greater than 300 µM; at Cruzipain [4], 123 µM.
As to `CC(C)Nc1cccnc1N1CCN(C(=O)c2cc3cc(NS(C)(=O)=O)ccc3[nH]2)CC1.CS(=O)(=O)O` [DELAVIRDINE MESYLATE], the IC50 at Cruzipain [1] was greater than 200 µM; at Cruzipain [4], 122 µM. Moreover, the Activity result in data set [6] was “Active”; in [7], “Active”; in data set [3] it was 100 µM; in data set [10], 600 µM; in data set [11], 62.8 nm; in data set [12] it was “Active”. For the same compound, in data set [5], the Activity is recorded as 195.1 nm. The outcome in data set [8] was Active. Moreover, the result in data set [9] was inactive.
With `CC(C)OC(=O)C(C)(C)Oc1ccc(C(=O)c2ccc(Cl)cc2)cc1` [FENOFIBRATE], the Activity result in data set [13] was “Active”; in data set [14] it was 450 µM; in [15], 129 nm; in data set [16], 113.8 nm. Moreover, the IC50 at Cruzipain [1] is greater than 500 µM; against Cruzipain [4], 61 µM.
With `Cc1cccc(CN2CCN(C(c3ccccc3)c3ccc(Cl)cc3)CC2)c1.Cl` (configuration not stated) [MECLIZINE DIHCL], the IC50 on Cruzipain [1] is greater than 250 µM; against Cruzipain [4] it was 129 µM. The Activity in [17] is on record as 133.3 nm.
In the case of `C(=C\c1ccccc1)/CN1CCN(C(c2ccccc2)c2ccccc2)CC1` [CINNARIZINE], the IC50 at Cruzipain [1] was greater than 300 µM; on Cruzipain [4], 124 µM.
In the case of `Cc1cc(C#N)cc(C)c1Oc1nc(Nc2ccc(C#N)cc2)nc(N)c1Br` [ETRAVIRINE], the IC50 was greater than 200 µM at Cruzipain [1] and 4 µM at Cruzipain [4]. The Activity result in [7] was “Active”; in data set [15], 323.2 nm; in data set [18], 373.3 nm.
`O=C(Nc1cccc2c(=O)cc(-c3nnn[nH]3)oc12)c1ccc(OCCCCc2ccccc2)cc1`: the results for the IC50 on Cruzipain [1] and on Cruzipain [4] were 68 µM and 7 µM, respectively. Besides, the Activity in [19] is 1167.7 nm.
Turning to `CSc1nc2cc(Cl)c(Oc3cccc(Cl)c3Cl)cc2[nH]1` [TRICLABENDAZOLE], the IC50 at Cruzipain [1] was greater than 200 µM; on Cruzipain [4] it was 15 µM. The Activity in data set [15] is listed as 93 nm.
